Results from ChEMBL document CHEMBL1155717, “Monoterpene glycosides and triterpene acids from Eriobotrya deflexa” (J Nat Prod, 2001).
Active and inactive are the calls of the source. The rule behind the calls is not given here.

test system: not listed separately; test: Antiinflammatory activity in human PMNC assessed as inhibition of proliferation; format: functional
Outline: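 In vitro antiproliferation assay on human mononuclear cells (T lymphocytes, B lymphocytes and macrophages) isolated from peripheral blood. Compounds were tested at up to 100 µM, and activity was expressed as IC50.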

In order of rising IC50:
1. C[C@@H]1CC[C@]2(C(=O)O)CC[C@]3(C)C(=CC[C@@H]4[C@@]5(C)[C@H](O)[C@@H](O)C(=O)C(C)(C)[C@@H]5CC[C@]43C)[C@@H]2[C@]1(C)O  26.9 µM
2. C[C@@H]1CC[C@]2(C(=O)O)CC[C@]3(C)C(=CC[C@@H]4[C@@]5(C)C[C@@H](O)[C@@H](O)C(C)(C)[C@@H]5CC[C@]43C)[C@@H]2[C@]1(C)O [EUSCAPHIC ACID]  28.8 µM
3. C[C@@H]1CC[C@]2(C(=O)O)CC[C@]3(C)C(=CC[C@@H]4[C@@]5(C)[C@H](O)C(=O)[C@H](O)C(C)(C)[C@@H]5CC[C@]43C)[C@@H]2[C@]1(C)O  32.5 µM
4. C[C@@H]1CC[C@]2(C(=O)O)CC[C@]3(C)C(=CC[C@@H]4[C@@]5(C)CC(=O)[C@H](O)C(C)(C)[C@@H]5CC[C@]43C)[C@@H]2[C@]1(C)O  38.1 µM
5. C[C@@H]1CC[C@]2(C(=O)O)CC[C@]3(C)C(=CC[C@@H]4[C@@]5(C)C[C@@H](O)C(=O)C(C)(C)[C@@H]5CC[C@]43C)[C@@H]2[C@]1(C)O  40 µM

species on record: Homo sapiens; test: Antiinflammatory activity in human PMNC assessed as inhibition of proliferation upto 10 uM; format: functional

In the case of `C=C[C@](C)(CCC=C(C)C)O[C@@H]1O[C@H](CO[C@@H]2O[C@@H](C)[C@H](OC(=O)/C=C/c3ccc(O)cc3)[C@@H](O[C@@H]3O[C@@H](C)[C@H](O)[C@@H](O)[C@H]3O)[C@H]2O)[C@@H](O)[C@H](O)[C@H]1O`, the Activity is reported as “inactive”.
With `C=C[C@](C)(CCC=C(C)C)O[C@@H]1O[C@H](CO[C@@H]2O[C@@H](C)[C@H](OC(=O)/C=C\c3ccc(O)cc3)[C@@H](O[C@@H]3O[C@@H](C)[C@H](O)[C@@H](O)[C@H]3O)[C@H]2O)[C@@H](O)[C@H](O)[C@H]1O` the Activity was “inactive”.
